This passage reports IC50, solubility and selectivity ratio results from ChEMBL document CHEMBL2146434, “Synthesis and biological evaluation of new amino acid and dipeptide derivatives of neocryptolepine as anticancer agents” (J Med Chem, 2012).

A word on the IC50: it is the concentration at which inhibition is half-maximal. A low value points to higher potency.

Molecules are shown by their SMILES.

In the first data set the test system is KB. Briefly: Cytotoxicity against human KB cells after 72 hrs by SRB assay. It counts as functional, cell-based.
Conditions: not given
Background: The SRB assay estimates cell density from bound dye.
In turn, `Cc1c2c3cc(NC(=O)[C@H](N)Cc4cnc[nH]4)ccc3nc-2n(C)c2ccccc12.Cl` had an IC50 of 4850 nM.
The same measure, in the same setting: next, `Cc1c2c3cc(NC(=O)[C@H]4CCCN4)ccc3nc-2n(C)c2ccccc12.Cl.Cl`: 730 nM; `Cc1c2ccccc2nc2c1c1cc(NC(=O)[C@@H]3CCCN3)ccc1n2C`: 4390 nM; `Cc1c2c3cc(NC(=O)[C@@H]4CCCN4C(=O)CN)ccc3nc-2n(C)c2ccccc12.Cl.Cl`: 700 nM.
Same read-out and setting: as for `Cc1c2c3cc(NC(=O)CNC(=O)[C@@H](N)Cc4cnc[nH]4)ccc3nc-2n(C)c2ccccc12.Cl`, the figure is 3640 nM.
The compound `Cc1c2c3cc(NC(=O)[C@@H](N)Cc4cnc[nH]4)ccc3nc-2n(C)c2ccccc12.Cl` yielded an IC50 of 3460 nM.

The next data set relates to MCF7. Briefly: Cytotoxicity against human MCF7 cells after 72 hrs by SRB assay. In kind it is functional, cell-based. The following applies: MCF7, 72 h. A digest of the protocol: (§1)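 IC50 is the compound concentration giving 50% inhibition of cell proliferation. It was determined on normal mouse BALB/3T3 fibroblasts and on human A549, MCF-7 and LoVo cancer lines, with doxorubicin hydrochloride and DiMIQ as reference compounds.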
`Cc1c2c3cc(NC(=O)[C@H]4CCCN4)ccc3nc-2n(C)c2ccccc12.Cl.Cl` returned an IC50 of 600 nM.
The same measure, in the same setting: as for `Cc1c2c3cc(NC(=O)[C@@H]4CCCN4C(=O)CN)ccc3nc-2n(C)c2ccccc12.Cl.Cl`, the figure is 1130 nM.

The test system of the next data set is A549. Briefly: Cytotoxicity against human A549 cells after 72 hrs by SRB assay. It counts as functional, cell-based. The following applies: A549, 72 h. Summed up:
as §1
In turn, `Cc1c2c3cc(NC(=O)[C@H]4CCCN4)ccc3nc-2n(C)c2ccccc12.Cl.Cl` registered an IC50 of 320 nM.
The same measure, in the same setting: as for `Cc1c2c3cc(NC(=O)[C@@H]4CCCN4C(=O)CN)ccc3nc-2n(C)c2ccccc12.Cl.Cl`, the figure is 860 nM.

Test system in a further data set: not listed separately
Briefly: Solubility of the compound in water. The conditions noted are these: buffer. In kind it is physicochemical.
For the compound `Cc1c2c3cc(NC(=O)[C@H](N)Cc4cnc[nH]4)ccc3nc-2n(C)c2ccccc12.Cl`, the solubility entry was “soluble”.
As for `Cc1c2c3cc(NC(=O)[C@H]4CCCN4)ccc3nc-2n(C)c2ccccc12.Cl.Cl`, the solubility result is listed as “soluble”.
With `Cc1c2c3cc(NC(=O)[C@@H]4CCCN4C(=O)CN)ccc3nc-2n(C)c2ccccc12.Cl.Cl`, the solubility entry is “soluble”.
For `Cc1c2c3cc(NC(=O)CNC(=O)[C@@H](N)Cc4cnc[nH]4)ccc3nc-2n(C)c2ccccc12.Cl`, the solubility entry was “soluble”.
With `Cc1c2c3cc(NC(=O)[C@@H](N)Cc4cnc[nH]4)ccc3nc-2n(C)c2ccccc12.Cl`, the solubility entry was “soluble”.

The subject of a further data set is LoVo. Briefly: Cytotoxicity against human LoVo cells after 72 hrs by SRB assay. In kind it is functional, cell-based.
Conditions: not given
A digest of the protocol: as §1
`Cc1c2c3cc(NC(=O)[C@H]4CCCN4)ccc3nc-2n(C)c2ccccc12.Cl.Cl`: the midpoint of inhibition, the IC50, lay at 620 nM.
On the same count and under the same terms, next, `Cc1c2c3cc(NC(=O)[C@@H]4CCCN4C(=O)CN)ccc3nc-2n(C)c2ccccc12.Cl.Cl`: 440 nM.

Test system in another data set: not listed separately
Briefly: Ratio of IC50 for compound to ratio of IC50 for DiMIQ for BALB mouse 3T3 cells. In kind it is cell-based. The following applies: read-out: Ratio IC50.
As for `Cc1c2c3cc(NC(=O)[C@H]4CCCN4)ccc3nc-2n(C)c2ccccc12.Cl.Cl`, the selectivity ratio came out at 5.
On the same count and under the same terms, as for `Cc1c2c3cc(NC(=O)[C@@H]4CCCN4C(=O)CN)ccc3nc-2n(C)c2ccccc12.Cl.Cl`, the figure is 5.
